In assay [1] the target is T1, 5-hydroxytryptamine receptor 1A (Rattus norvegicus, UniProt P19327).
T1 sequence (P19327 whole entry): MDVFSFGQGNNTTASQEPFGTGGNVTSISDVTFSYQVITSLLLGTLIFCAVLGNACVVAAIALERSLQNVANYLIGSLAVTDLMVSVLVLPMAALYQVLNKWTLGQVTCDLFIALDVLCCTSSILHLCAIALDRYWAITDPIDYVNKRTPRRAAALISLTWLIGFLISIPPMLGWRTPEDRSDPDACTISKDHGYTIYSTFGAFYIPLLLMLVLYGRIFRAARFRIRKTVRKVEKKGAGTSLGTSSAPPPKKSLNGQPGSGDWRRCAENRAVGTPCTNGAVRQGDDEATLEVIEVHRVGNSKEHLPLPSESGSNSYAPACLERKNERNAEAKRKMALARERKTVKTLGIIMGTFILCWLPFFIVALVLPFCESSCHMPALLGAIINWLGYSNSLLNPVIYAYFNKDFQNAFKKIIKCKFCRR
Briefly: Compound was tested for the displacement of [3H]-8-OH- DPAT from rat brain 5-hydroxytryptamine 1A receptor. The gist of the method: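 Pooled rat hippocampal membranes were preincubated at 37 °C. Buffer was 50 mM Tris HCl pH 7.4 with 0.5 mM Na2EDTA, 10 mM MgCl2, 0.1% Na ascorbate and pargyline. 200–400 μg protein was incubated with [3H]-8-OH-DPAT for 15 min at 37 °C, then GF/C filtered and scintillation counted. Nonspecific binding was defined with 10 μM 5-HT. Triplicate tubes.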
Background: Loss of bound radioactivity is the signal in a displacement assay; it reports binding, not function.

Assay [2] concerns the target 5-hydroxytryptamine receptor 2A (Homo sapiens, UniProt P28223). Briefly: Compound was tested for the displacement of [125I]DOI from cloned human 5-hydroxytryptamine 2A receptor. In outline: (§1)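 Membranes from AV12 hamster fibroblasts stably expressing human 5-HT2A or 5-HT2C. [125I]DOI was about 0.07–0.15 nM final. Buffer was 50 mM Tris-HCl pH 7.4 with 10 μM pargyline, 9.75 mM MgCl2, 0.5 mM Na2-EDTA and 0.1% Na ascorbate. Incubation was 30 min at 37 °C with about 40 μg protein (2A) or 30 μg (2C). Nonspecific binding used 1 μM ketanserin (2A) or 10 μM mianserin (2C). Read by gamma counting; sigmoid nonlinear regression.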

Assay [3] deals with T2, 5-hydroxytryptamine receptor 2C (Homo sapiens, UniProt P28335).
T2 sequence (P28335 whole entry): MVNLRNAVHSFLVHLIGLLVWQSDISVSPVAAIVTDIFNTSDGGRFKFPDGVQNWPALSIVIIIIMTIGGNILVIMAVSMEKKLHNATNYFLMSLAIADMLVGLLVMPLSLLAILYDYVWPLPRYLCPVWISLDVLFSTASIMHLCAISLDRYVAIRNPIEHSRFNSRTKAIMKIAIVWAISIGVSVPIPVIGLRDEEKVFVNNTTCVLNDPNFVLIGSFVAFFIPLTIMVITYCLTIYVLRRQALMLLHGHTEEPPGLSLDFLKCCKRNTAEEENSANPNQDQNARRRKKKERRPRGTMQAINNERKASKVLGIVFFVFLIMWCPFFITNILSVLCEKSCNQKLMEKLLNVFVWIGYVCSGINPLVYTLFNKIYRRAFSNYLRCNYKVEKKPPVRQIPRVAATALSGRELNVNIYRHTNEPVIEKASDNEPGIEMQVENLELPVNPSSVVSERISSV
Briefly: Compound was tested for the displacement of [125I]DOI from cloned human 5-hydroxytryptamine 2C receptor. In outline: as §1

For assay [4], the target named is 5-hydroxytryptamine receptor 2B (Homo sapiens, UniProt P41595). In words: Compound was tested for the displacement of [3H]5-HT from cloned human 5-hydroxytryptamine 2B receptor. In outline:
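Membranes from AV12 cells stably expressing human 5-HT2B, 100–150 μg protein. [3H]-5-HT was about 2 nM (1.7–2.5 nM) final. Buffer was 50 mM Tris pH 7.4 with 3 mM CaCl2, 10 μM pargyline and 0.1% ascorbic acid. Drug dilutions spanned 6 log units. Incubation was 15 min at 37 °C. Nonspecific binding used 10 μM 5-HT or 1-NP. PEI-soaked GF/B filtration, scintillation counting, triplicate, sigmoid nonlinear regression.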

Assay [5] concerns Rattus norvegicus. In words: Percentage of animals failing to emit 50 lever presses within 15 min in DOI trained rats at a compound dose of 16 mg/kg. The assay is classed as functional. The gist of the method:
(§2)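 Male Sprague–Dawley rats (200–220 g) in a two-lever, FR50 food-reinforced task. Rats were trained to discriminate saline from LSD tartrate (0.08 mg/kg), DOI HCl (0.4 mg/kg) or LY293284 (0.025 mg/kg) in 15-min sessions. %SDL is the share of rats making over 80% of presses on the drug lever. %D is the share failing to make 50 presses within 15 min. ED50 by Litchfield–Wilcoxon log-probit.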

Assay [6] has as its system Rattus norvegicus. In words: Percentage of animals failing to emit 50 lever presses within 15 min in DOI trained rats at a compound dose of 4 mg/kg. It is filed as functional. In outline:
as §2

Assay [7] deals with Rattus norvegicus. In words: Percentage of animals failing to emit 50 lever presses within 15 min in DOI trained rats at a compound dose of 8 mg/kg. The assay is classed as functional. The gist of the method: as §2
In assay [8] the test system is Rattus norvegicus. Briefly: Percentage of animals failing to emit 50 lever presses within 15 min in LSD trained rats at a compound dose of 16 mg/kg. The assay is classed as functional. The gist of the method:
as §2

The subject of assay [9] is Rattus norvegicus. In words: Percentage of animals failing to emit 50 lever presses within 15 min in LSD trained rats at a compound dose of 2.0 mg/kg. It is filed as functional. In outline:
as §2

Assay [10] deals with Rattus norvegicus. In words: Percentage of animals failing to emit 50 lever presses within 15 min in LSD trained rats at a compound dose of 4.0 mg/kg. The assay is classed as functional. In outline: (§3)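 Two-lever drug discrimination in male Sprague–Dawley rats (200–220 g at start), trained against saline on LSD tartrate (0.08 mg/kg), DOI HCl (0.4 mg/kg) or LY293284 (0.025 mg/kg). FR50 food-pellet reinforcement, levers counterbalanced, 15-min sessions at 22–24 °C. %D is the share of tested rats not completing 50 lever presses within 15 min.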

In assay [11] the test system is Rattus norvegicus. Briefly: Percentage of animals failing to emit 50 lever presses within 15 min in LSD trained rats at a compound dose of 8.0 mg/kg. It is filed as functional. In outline:
as §3

Assay [12] concerns Rattus norvegicus. In words: Percentage of animals failing to emit 50 lever presses within 15 min in […] trained rats at a compound dose of 16 mg/kg. The assay is classed as functional. The gist of the method: as §3
Assay [13] relates to Rattus norvegicus. Briefly: Percentage of animals failing to emit 50 lever presses within 15 min in […] trained rats at a compound dose of 2 mg/kg. It is filed as functional. In outline:
as §3

In assay [14] the test system is Rattus norvegicus. In words: Percentage of animals failing to emit 50 lever presses within 15 min in […] trained rats at a compound dose of 4 mg/kg. It is filed as functional. The gist of the method: as §3
Assay [15] deals with Rattus norvegicus. In words: Percentage of animals emitting >80% of lever presses in DOI trained rats at a compound dose of 12.6 uM/Kg. It is filed as functional. The gist of the method: as §2
Assay [16] has as its system Rattus norvegicus. In words: Percentage of animals emitting >80% of lever presses in DOI trained rats at a compound dose of 25.3 uM/Kg. It is filed as functional. The gist of the method: as §2
Assay [17] has as its system Rattus norvegicus. In words: Percentage of animals emitting >80% of lever presses in DOI trained rats at a compound dose of 50.6 uM/Kg. The assay is classed as functional. The gist of the method: as §2
For assay [18], the system named is Rattus norvegicus. In words: Percentage of animals emitting >80% of lever presses in LSD trained rats at a compound dose of 25.3 uM/Kg. The assay is classed as functional. In outline: as §2
The test system of assay [19] is Rattus norvegicus. Briefly: Percentage of animals emitting >80% of lever presses in LSD trained rats at a compound dose of 50.6 uM/Kg. It is filed as functional. In outline:
as §2

Assay [20] concerns Rattus norvegicus. In words: Percentage of animals emitting >80% of lever presses in LSD trained rats at a compound dose of 6.32 uM/Kg. It is filed as functional. The gist of the method: as §2
The subject of assay [21] is Rattus norvegicus. Briefly: Percentage of animals emitting >80% of lever presses in […] trained rats at a compound dose of 12.6 uM/Kg. The assay is classed as functional. The gist of the method: as §2
In assay [22] the test system is Rattus norvegicus. Briefly: Percentage of animals emitting >80% of lever presses in […] trained rats at a compound dose of 25.3 uM/Kg. The assay is classed as functional. The gist of the method: as §2
Assay [23] relates to Rattus norvegicus. In words: Percentage of animals emitting >80% of lever presses in […] trained rats at a compound dose of 50.6 uM/Kg. The assay is classed as functional. The gist of the method:
as §2

Assay [24] concerns Rattus norvegicus. In words: Percentage of animals emitting >80% of lever presses in […] trained rats at a compound dose of 6.32 uM/Kg. The assay is classed as functional. The gist of the method:
as §2

The test system of assay [25] is Rattus norvegicus. Briefly: Percentage of animals emitting >80% of lever presses in LSD trained rats at a compound dose of 12.6 uM/Kg. The assay is classed as functional. The gist of the method: as §2
For assay [26], the system named is Rattus norvegicus. In words: Percentage of animals failing to emit 50 lever presses within 15 min in […] trained rats at a compound dose of 8 mg/kg. The assay is classed as functional. In outline: as §3
Assay [27] deals with 5-hydroxytryptamine receptor 2A (Rattus norvegicus) (UniProt P14842). In words: Efficacy against 5-hydroxytryptamine 2A receptor. It is filed as functional.
Chain of 5-hydroxytryptamine receptor 2A (Rattus norvegicus) (P14842 whole entry): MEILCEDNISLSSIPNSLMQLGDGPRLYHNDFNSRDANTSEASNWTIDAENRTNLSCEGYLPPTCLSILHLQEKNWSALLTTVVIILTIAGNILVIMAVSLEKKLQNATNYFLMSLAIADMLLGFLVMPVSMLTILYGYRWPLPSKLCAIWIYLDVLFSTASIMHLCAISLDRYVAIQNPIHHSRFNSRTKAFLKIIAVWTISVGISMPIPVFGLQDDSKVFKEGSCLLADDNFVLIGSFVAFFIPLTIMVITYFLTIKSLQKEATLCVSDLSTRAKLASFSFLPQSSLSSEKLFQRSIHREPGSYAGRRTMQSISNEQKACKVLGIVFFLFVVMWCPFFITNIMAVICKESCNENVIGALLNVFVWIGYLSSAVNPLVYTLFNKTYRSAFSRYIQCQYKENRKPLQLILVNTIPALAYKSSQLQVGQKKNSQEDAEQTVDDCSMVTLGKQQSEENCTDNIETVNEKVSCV
For assay [28], the system named is Rattus norvegicus. Briefly: Percentage of animals failing to emit 50 lever presses within 15 min in rats at a compound dose of 0.1 mg/kg. It is filed as functional. In outline:
as §3

In assay [29] the test system is Rattus norvegicus. In words: Percentage of animals failing to emit 50 lever presses within 15 min in rats at a compound dose of 0.2 mg/kg. The assay is classed as functional. In outline:
as §3

Assay [30] deals with Rattus norvegicus. In words: Percentage of animals failing to emit 50 lever presses within 15 min in rats at a compound dose of 0.4 mg/kg. It is filed as functional. The gist of the method: as §3
Assay [31] has as its system Rattus norvegicus. Briefly: Percentage of animals emitting >80% of lever presses in rats at a compound dose of 0.28 uM/Kg. The assay is classed as functional. In outline: as §2
For assay [32], the system named is Rattus norvegicus. Briefly: Percentage of animals emitting >80% of lever presses in rats at a compound dose of 0.56 uM/Kg. The assay is classed as functional. In outline: as §2
The subject of assay [33] is Rattus norvegicus. In words: Percentage of animals emitting >80% of lever presses in rats at a compound dose of 1.12 uM/Kg. The assay is classed as functional. The gist of the method:
as §2

Where “and” joins values, the source holds several entries; their conditions need not be identical. Equal entries are not always repeated.

Chain of 5-hydroxytryptamine receptor 2A (P28223 whole entry): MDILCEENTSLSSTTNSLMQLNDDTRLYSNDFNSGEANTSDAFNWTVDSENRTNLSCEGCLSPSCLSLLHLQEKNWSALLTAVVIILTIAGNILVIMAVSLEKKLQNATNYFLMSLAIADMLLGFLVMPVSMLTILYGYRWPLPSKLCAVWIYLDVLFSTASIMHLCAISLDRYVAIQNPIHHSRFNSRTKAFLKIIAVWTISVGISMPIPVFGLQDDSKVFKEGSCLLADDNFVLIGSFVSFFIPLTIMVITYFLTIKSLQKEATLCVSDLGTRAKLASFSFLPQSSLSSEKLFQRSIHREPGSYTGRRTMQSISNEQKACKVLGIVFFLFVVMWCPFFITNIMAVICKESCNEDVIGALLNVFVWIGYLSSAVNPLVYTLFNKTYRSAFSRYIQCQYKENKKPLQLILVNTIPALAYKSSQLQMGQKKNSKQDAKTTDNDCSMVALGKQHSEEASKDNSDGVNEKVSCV
Chain of 5-hydroxytryptamine receptor 2B (P41595 whole entry): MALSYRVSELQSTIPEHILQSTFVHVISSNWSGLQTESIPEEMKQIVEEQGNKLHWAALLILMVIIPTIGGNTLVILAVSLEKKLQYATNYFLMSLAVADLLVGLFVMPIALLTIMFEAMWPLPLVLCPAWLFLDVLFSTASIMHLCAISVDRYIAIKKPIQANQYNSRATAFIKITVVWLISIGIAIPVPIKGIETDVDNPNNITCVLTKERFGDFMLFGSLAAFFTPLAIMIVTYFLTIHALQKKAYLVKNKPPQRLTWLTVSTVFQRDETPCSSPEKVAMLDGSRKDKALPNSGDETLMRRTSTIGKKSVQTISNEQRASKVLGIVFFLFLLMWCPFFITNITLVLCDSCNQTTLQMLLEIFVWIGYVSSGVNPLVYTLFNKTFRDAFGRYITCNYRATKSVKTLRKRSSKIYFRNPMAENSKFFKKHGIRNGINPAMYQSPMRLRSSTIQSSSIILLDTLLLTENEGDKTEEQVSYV

As for `CN(C)CCc1c[nH]c2ccsc12`, the Ki in assay [1] worked out at 76 nM; in [2] it was 276 nM; in assay [3] it was 64 nM; in [4] it was 214 nM. Besides, the D was found to be 62.5% in assay [5]; 11% in assay [6]; 78% in assay [7]; 62.5% in assay [8]; 25% in assay [9]; 22% in [10]. Moreover, the D was 36% in [11]; 0% in assay [12]; 8% in assay [13]; 30% in [14]; 22% in [26]. Besides, the SDL is 37.5% in assay [15]; 0% in assay [16]; 0% in assay [17]; 12.5% in [18]; 0% in assay [19]; 0% in assay [20]. Also, the SDL is reported as 57% in assay [21]; 71% in assay [22]; 83% in assay [23]; 50% in assay [24]; 43% in assay [25].

Regarding `COc1cc(CC(C)N)c(OC)cc1I` (stereo not drawn), the ED50 in [27] is 0.3 µmol.kg-1 and 0.11 mg/kg. Further, the figures for the D in [28], in [29] and in [30] were 0%, 10% and 0%, respectively. The SDL in assay [31] stood at 56%; in assay [32], 89%; in assay [33], 100%.

What is called Ki is the equilibrium dissociation constant of an inhibitor or competing ligand from its target. A lower Ki goes with a stronger hold on the target. Broadly, the ED50 is the dose that gives a 50% effect, or the effect in half of the subjects. A higher ED50 goes with a need for a large dose.

The values above are taken from ChEMBL document CHEMBL1132613 (J Med Chem, 1999).
